PfGluPho inh – PfG6PD enzyme inhibitors, primary screen, biochemical, fluorescence intensity, uHTS; inhibition, % at 20 µM; AID 504690, 2011; PfGluPho enzyme, NADPH resazurin-diaphorase fluorescence; 350,000 compounds, 0.78% hits;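 active = inhibition reaching at least a set limit at 20 µM in the primary screen, cut at about 59% in these data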;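 note: 0% = DMSO wells with substrate and 100% = DMSO wells lacking glucose-6-phosphate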
HKDC1 inhibitor – HKDC1 hexokinase inhibitors, primary screen, biochemical, fluorescence, uHTS | Q2TB90 | 340,000 compounds, 0.16% hits | recombinant HKDC1, G6PDH/diaphorase resazurin coupled fluorescence | AID 493160, 2011 | inhibition, % at 20 µM;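 active = inhibition above about 35% when tested at 20 µM, limit read from the data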;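 note: plate controls were DMSO wells with enzyme for no effect and DMSO wells lacking enzyme for full effect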
Target sequence (Q2TB90 whole entry, looked up): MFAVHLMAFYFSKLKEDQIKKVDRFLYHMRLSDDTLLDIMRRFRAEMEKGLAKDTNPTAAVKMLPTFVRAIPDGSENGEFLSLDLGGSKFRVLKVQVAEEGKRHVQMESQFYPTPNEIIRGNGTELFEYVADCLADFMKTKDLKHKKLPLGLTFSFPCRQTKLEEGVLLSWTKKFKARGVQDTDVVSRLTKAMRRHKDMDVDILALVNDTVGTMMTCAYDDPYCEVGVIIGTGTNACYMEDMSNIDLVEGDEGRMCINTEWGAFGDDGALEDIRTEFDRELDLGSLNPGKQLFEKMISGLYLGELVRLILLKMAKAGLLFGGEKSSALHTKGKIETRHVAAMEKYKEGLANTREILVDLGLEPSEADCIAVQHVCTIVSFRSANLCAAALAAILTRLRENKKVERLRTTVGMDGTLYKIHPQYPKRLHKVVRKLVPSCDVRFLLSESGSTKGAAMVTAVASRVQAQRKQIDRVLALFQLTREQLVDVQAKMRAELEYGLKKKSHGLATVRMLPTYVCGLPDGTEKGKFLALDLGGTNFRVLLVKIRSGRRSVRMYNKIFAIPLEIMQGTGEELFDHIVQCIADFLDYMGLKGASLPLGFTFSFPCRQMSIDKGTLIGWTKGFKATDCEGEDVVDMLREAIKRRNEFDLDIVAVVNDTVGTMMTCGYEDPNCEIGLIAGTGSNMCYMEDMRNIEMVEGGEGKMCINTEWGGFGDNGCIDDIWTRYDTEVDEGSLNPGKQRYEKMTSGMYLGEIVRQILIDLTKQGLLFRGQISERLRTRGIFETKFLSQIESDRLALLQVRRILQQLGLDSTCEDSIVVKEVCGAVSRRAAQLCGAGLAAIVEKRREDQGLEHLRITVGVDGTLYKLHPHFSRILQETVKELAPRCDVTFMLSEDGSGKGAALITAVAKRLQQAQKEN
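Test system: HK5 enzyme. Quantity: 5 µg/mL HK5 final. Reagent: glucose and ATP substrates. Schedule: 90 min reaction incubation at room temperature, dark. Technique: resazurin-to-resorufin fluorescence via G6PDH and diaphorase coupling, 525/613 nm. Control set: DMSO wells with and without enzyme mix.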
TbHK1 inh – Trypanosoma brucei hexokinase 1 inhibitors, primary screen, biochemical, G6PDH-coupled NADH absorbance, MLSCN library | AID 1430, 2008 | hexokinase 1 [Trypanosoma brucei] | inhibition, % at 10 µM | 220,000 compounds, 0.11% hits | recombinant TbHK1, G6PDH-coupled NADH A340;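 active = inhibition of 50% or more in the single-dose primary screen; inactive = inhibition below 50%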
PHOSPHO1 inh – PubChem AID 1565; Phosphoethanolamine/phosphocholine phosphatase (Homo sapiens), Q8TCT1; inhibition, % at 13.3 µM; recombinant PHOSPHO1, absorbance phosphatase assay; 290,000 compounds, 1.1% hits; in the data active = inhibition above about 60%
EP2 modulator – EP2 receptor modulators, cAMP readout, primary screen, cell-based, HTRF cAMP, PGE2 stimulation | Prostaglandin E2 receptor EP2 subtype (Homo sapiens), P43116 | EP2-expressing cells, cAMP HTRF FRET, PGE2 co-stimulation | induction, % at 25 µM | 260,000 compounds, 0.83% hits | AID 940, 2007;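 active = compounds whose cAMP rise, as percent of the full-agonist control response, exceeds 60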;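 note: rat C6 glioma line stably carrying human EP2 under a CMV promoter; the protocol text gives 20 µM as final concentration; 100% = response of wells given 1 µM PGE2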
EP2 antag – human EP2 receptor antagonists, primary screen, TR-FRET cAMP, C6 glioma cells. Prostaglandin E2 receptor EP2 subtype (Homo sapiens), P43116. C6 glioma cells expressing human EP2; cells stimulated with saturating PGE2. inhibition, % at 25 µM. 260,000 compounds, 0.52% hits;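 active = percent inhibition above 40 after rounding to a whole number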;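 note: rat C6 glioma host cells with rolipram phosphodiesterase inhibitor present; the protocol text gives 20 µM as final concentration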
PfGluPho conf – PfG6PD inhibitors, hit retest, confirmation, biochemical, fluorescence intensity, single concentration. shares compounds with PfGluPho inh. AID 504753, 2011. recombinant PfGluPho, NADPH-diaphorase-resazurin fluorescence. 2,400 compounds, 34% hits. inhibition, % at 20 µM;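 active = inhibition of at least 50% at 20 µM in any single replicate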;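 note: 0% = DMSO with substrate and 100% = DMSO lacking glucose-6-phosphate substrate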
Diaphorase 10uM – diaphorase inhibitors and chemical oxidizers, confirmation, counter-screen for P. falciparum G6PD inhibitor project, biochemical, fluorescence intensity, 10 µM NADPH | shares compounds with PfGluPho inh | diaphorase-coupled resazurin reduction, NADPH 10 uM | inhibition, % at 20 µM | 820 compounds, 39% hits | AID 504862, 2011;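 active = average inhibition reaching 50% or more with the compound at 20 µM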;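 note: resorufin red fluorescence formed as diaphorase reduces resazurin using NADPH; 0% = DMSO with enzyme and 100% = DMSO without enzyme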
Diaphorase 30uM – diaphorase inhibitors and chemical oxidizers, confirmation, counter-screen for P. falciparum G6PD inhibitor project, biochemical, fluorescence intensity, 30 µM NADPH | 820 compounds, 29% hits | shares compounds with PfGluPho inh | Diaphorase/resazurin coupled assay, resorufin fluorescence | inhibition, % at 20 µM;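 active = inhibition averaging 50% or more, tested at 20 µM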;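 note: 0% = DMSO with enzyme and 100% = DMSO wells lacking diaphorase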
Numbers without * were called inactive; . = no result shown. An excerpt weighted towards active compounds, which were near 2.5% of everything screened.

SMILES	PfGluPho inh	HKDC1 inhibitor	TbHK1 inh	PHOSPHO1 inh	EP2 modulator	EP2 antag	PfGluPho conf	others
C=CCn1c(C(C)NC(=O)c2ccc(C)cc2)n[nH]c1=S (stereo not given)	8.8	1.0	-3.9	-5.0	-8.2	7.8	.
CCOc1ccc(NC(=O)CSc2nccc(=O)[nH]2)cc1	.	.	.	.	-23.4	5.6	.
CCOc1ccc(NC(=O)C2CCN(C(=O)c3ccc(Cl)cc3)CC2)cc1	.	.	.	.	-11.5	6.9	.
Cc1cccc2cc(C#N)c(SCC(=O)N3CCCCCC3)nc12	.	.	.	.	27.0	15.0	.
Cc1cc2cc(CN(Cc3ccco3)Cc3nnnn3C3CCCC3)c(=O)[nH]c2cc1C	.	.	.	.	43.5	6.7	.
CCOc1cccc2sc(NC(=O)CC)nc12	-13.5	9.5	-3.3	-11.5	27.6	19.2	.
CC(C)(C)C1=NN(CC(N)=O)C(=O)c2cc3ccccc3n2C1	.	.	.	.	-6.0	.	.
Cc1ccccc1C(NC(=O)c1cccc(-n2cnnc2)c1)c1ccncc1 (stereo not given)	.	.	.	.	5.1	6.7	.
Nc1c(C(=O)N2CCCCC2)sc(=S)n1-c1ccccc1	78.8*	-22.3	-13.9	86.5*	-0.3	-1.3	35.0
O=C(CNc1ccc2c(c1)OCO2)N/N=C\c1cn(Cc2ccccc2)c2ccccc12	66.9*	-4.3	-7.0	-2.0	16.4	7.5	50.6*	Diaphorase 10uM=-9.6;Diaphorase 30uM=16.4
O=c1ccn(-c2cccc(C(F)(F)F)c2)nc1-c1ccn(-c2ccccc2)n1	90.7*	1.2	-8.5	3.3	23.2	12.1	72.6*	Diaphorase 10uM=65.8*;Diaphorase 30uM=55.3*
Cc1ccc(/C(O)=C2/C(=O)C(=O)N(CCCN3CCOCC3)C2c2ccncc2)cc1F (stereo not given)	.	.	.	.	20.0	4.7	.
O=C(CSc1nnc2c(n1)[nH]c1ccccc12)Nc1ccc2c(c1)OCO2	64.1*	-4.7	-16.6	78.5*	-29.3	5.4	0.5
Nc1nc(SCC(=O)Nc2ccccc2Sc2ccc(Cl)cc2)n[nH]1	110.0*	1.2	7.8	36.9	29.7	11.8	77.4*	Diaphorase 10uM=73.0*;Diaphorase 30uM=54.4*
Cc1nn(CC(=O)N2CCN(Cc3ccccc3F)C[C@@H]2C(C)C)c(=O)c2ccccc12	.	.	.	.	11.2	.	.
O=C(Nc1sc2c(c1C(=O)O)CCCCC2)c1ccccc1F	61.9*	-4.3	-6.5	37.3	-8.4	1.9	39.5
O=C(NC1CC1(c1ccccc1)c1ccccc1)c1ccccc1 (stereo not given)	76.9*	3.0	.	.	.	.	36.1
O=C(CSc1ccccn1)Nc1nonc1[N+](=O)[O-]	111.8*	13.4	.	20.7	.	.	109.7*	Diaphorase 10uM=87.4*;Diaphorase 30uM=90.9*
COc1ccc(-c2nnc(SCC(=O)NC(C)(C)C)o2)cc1	.	.	.	.	16.6	8.1	.
Nc1cc(S(=O)(=O)N2CCOCC2)ccc1N1CCCCC1	69.0*	-11.9	.	.	.	.	36.3
Cc1ccc(/C=C/C(=O)NCc2ccc(S(N)(=O)=O)cc2)o1	67.8*	-3.5	-13.3	41.2	-1.6	5.8	58.4*	Diaphorase 10uM=-18.7;Diaphorase 30uM=-2.5
COc1nc(-c2ccc(Cl)cc2)ccc1-c1noc(-c2cccnc2)n1	.	.	.	.	-28.0	6.4	.
Cc1onc(-c2ccccc2Cl)c1C(=O)Nc1ccc(-c2nnc3n2CCCCC3)cc1	-6.3	-0.4	-6.0	45.2	-13.4	11.2	.
CCCc1nn(CC(=O)NC(C)c2ccccn2)c(=O)c2cc3ccsc3n12 (stereo not given)	.	.	.	.	-10.5	.	.
CC1=C(C(=O)Nc2ccc(CC(=O)NCc3ccccc3C)cc2)SCCO1	18.5	0.4	.	31.5	.	.	.
CC(C)(C)C1=NNC(=O)c2cc3sccc3n2C1	.	.	.	.	8.5	8.1	.

Source: PubChem BioAssay
